Key:
[1] = target: Casein kinase II subunit alpha (Homo sapiens) (UniProt P68400); assay: Residual activity of CK2alpha1 at 10 uM by microplate scintillation counting
[2] = target: Proto-oncogene tyrosine-protein kinase Src (Homo sapiens) (UniProt P12931); assay: Residual activity of SRC at 10 uM by microplate scintillation counting
[3] = target: CDK4/Cyclin D3 (Homo sapiens) (UniProt P11802+P30281); assay: Residual activity of CDK4/Cyclin D3 at 1 uM by microplate scintillation counting; assay type: protein-complex assay
[4] = target: T1, Serine/threonine-protein kinase D1 (Homo sapiens) (UniProt Q15139); assay: Residual activity of PKCmu at 0.1 uM by microplate scintillation counting
T1 sequence (whole entry): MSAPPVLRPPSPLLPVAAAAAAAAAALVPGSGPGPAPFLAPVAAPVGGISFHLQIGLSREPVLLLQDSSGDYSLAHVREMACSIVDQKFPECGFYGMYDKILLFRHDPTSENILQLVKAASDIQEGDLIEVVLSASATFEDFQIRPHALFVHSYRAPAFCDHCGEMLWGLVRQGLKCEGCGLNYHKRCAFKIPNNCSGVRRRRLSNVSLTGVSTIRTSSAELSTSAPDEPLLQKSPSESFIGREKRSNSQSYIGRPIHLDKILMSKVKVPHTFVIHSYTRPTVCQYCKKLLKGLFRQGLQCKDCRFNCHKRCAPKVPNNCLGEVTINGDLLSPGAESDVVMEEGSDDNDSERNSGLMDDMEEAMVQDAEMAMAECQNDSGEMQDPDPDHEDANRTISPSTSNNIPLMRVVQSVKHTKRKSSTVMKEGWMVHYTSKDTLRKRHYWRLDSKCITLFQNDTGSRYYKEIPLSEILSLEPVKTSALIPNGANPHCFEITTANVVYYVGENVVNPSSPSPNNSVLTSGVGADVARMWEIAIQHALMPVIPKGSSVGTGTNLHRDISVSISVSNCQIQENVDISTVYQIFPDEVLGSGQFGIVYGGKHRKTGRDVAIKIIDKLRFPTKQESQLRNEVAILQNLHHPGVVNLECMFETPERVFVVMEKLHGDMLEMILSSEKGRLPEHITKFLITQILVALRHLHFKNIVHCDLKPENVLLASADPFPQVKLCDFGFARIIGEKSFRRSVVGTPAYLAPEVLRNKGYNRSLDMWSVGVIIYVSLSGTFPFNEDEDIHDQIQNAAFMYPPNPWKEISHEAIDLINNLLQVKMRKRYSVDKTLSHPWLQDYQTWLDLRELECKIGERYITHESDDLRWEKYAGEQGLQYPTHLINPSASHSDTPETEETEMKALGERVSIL

[5] = target: Dual specificity mitogen-activated protein kinase kinase 1 (Homo sapiens) (UniProt Q02750); assay: Residual activity of wild type MEK1 at 10 uM by microplate scintillation counting
Chain of Dual specificity mitogen-activated protein kinase kinase 1 (Homo sapiens) (Q02750 whole entry): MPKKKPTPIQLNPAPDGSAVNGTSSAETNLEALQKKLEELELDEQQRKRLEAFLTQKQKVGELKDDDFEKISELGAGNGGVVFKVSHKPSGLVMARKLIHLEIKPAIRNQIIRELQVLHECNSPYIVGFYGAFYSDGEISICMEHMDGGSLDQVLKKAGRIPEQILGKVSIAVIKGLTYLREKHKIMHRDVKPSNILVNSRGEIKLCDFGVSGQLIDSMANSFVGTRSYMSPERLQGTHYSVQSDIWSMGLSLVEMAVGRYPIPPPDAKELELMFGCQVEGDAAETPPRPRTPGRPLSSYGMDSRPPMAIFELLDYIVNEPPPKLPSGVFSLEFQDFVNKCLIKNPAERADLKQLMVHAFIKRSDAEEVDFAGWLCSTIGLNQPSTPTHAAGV

[6] = target: T2, Ephrin type-B receptor 2 (Homo sapiens) (UniProt P29323); assay: Residual activity of EPHB2 at 0.1 uM by microplate scintillation counting
T2 sequence (whole entry): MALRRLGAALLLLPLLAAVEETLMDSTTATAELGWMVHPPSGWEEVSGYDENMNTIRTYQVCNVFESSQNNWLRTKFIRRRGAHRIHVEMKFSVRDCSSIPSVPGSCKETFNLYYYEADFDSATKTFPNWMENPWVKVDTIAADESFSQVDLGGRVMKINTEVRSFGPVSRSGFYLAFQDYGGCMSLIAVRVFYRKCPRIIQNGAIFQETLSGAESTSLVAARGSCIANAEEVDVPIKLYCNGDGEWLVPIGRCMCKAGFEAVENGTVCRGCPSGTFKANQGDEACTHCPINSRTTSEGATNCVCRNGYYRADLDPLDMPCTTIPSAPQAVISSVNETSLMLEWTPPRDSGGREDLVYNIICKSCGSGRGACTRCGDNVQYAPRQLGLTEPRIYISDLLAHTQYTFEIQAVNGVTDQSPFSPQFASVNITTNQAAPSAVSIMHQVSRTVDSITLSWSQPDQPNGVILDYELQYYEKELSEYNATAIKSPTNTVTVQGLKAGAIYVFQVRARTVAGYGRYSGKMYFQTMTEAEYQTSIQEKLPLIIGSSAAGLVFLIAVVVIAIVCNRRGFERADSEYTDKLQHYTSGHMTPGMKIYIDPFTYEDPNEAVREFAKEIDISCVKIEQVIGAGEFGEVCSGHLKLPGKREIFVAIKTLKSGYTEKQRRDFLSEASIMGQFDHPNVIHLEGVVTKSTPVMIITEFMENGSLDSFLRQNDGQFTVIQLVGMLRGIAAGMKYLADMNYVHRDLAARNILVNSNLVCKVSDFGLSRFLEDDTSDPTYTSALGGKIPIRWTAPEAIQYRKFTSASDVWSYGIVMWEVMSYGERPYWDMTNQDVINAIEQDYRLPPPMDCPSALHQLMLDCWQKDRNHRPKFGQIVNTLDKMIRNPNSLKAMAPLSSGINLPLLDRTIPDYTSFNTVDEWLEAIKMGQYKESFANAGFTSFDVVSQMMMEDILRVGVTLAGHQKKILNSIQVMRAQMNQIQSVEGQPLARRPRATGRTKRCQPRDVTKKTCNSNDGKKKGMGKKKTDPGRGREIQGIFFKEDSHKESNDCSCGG

[7] = target: Protein kinase C eta type (Homo sapiens) (UniProt P24723); assay: Residual activity of PKCeta at 0.1 uM by microplate scintillation counting
Chain of Protein kinase C eta type (Homo sapiens) (P24723 whole entry): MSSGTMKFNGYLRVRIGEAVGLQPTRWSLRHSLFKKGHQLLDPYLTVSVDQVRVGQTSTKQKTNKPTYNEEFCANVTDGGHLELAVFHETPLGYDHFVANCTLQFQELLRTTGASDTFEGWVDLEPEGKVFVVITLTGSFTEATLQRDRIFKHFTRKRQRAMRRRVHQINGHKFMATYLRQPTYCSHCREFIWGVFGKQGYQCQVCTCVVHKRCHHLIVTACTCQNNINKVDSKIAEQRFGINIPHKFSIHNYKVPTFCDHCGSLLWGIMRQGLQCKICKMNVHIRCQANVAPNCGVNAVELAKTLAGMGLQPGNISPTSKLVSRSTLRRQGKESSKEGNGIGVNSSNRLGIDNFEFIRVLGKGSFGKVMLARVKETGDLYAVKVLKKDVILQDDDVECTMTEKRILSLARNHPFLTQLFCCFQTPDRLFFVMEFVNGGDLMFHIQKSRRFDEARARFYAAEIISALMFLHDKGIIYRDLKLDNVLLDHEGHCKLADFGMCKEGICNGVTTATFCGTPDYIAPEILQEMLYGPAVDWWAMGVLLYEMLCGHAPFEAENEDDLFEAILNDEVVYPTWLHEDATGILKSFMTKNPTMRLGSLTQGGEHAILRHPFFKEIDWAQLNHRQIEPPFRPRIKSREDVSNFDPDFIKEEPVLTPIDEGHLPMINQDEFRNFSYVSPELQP

[8] = target: T3, Serine/threonine-protein kinase 17A (Homo sapiens) (UniProt Q9UEE5); assay: Residual activity of STK17A at 1 uM by microplate scintillation counting
T3 sequence (whole entry): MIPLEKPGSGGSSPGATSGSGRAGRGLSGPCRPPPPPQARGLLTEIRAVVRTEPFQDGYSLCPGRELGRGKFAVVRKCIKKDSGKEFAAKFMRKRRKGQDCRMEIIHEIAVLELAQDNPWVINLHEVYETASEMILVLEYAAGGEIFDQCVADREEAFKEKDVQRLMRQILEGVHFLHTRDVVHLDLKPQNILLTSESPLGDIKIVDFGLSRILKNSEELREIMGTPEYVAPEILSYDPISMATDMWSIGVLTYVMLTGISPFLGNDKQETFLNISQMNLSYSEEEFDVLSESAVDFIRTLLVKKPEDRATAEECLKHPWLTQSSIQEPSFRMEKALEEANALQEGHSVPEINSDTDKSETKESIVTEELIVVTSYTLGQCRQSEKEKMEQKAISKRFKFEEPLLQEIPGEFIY

[9] = target: Vascular endothelial growth factor receptor 3 (Homo sapiens, UniProt P35916); assay: Inhibition of VEGFR3 by microplate scintillation counting
Chain of Vascular endothelial growth factor receptor 3 (P35916 whole entry): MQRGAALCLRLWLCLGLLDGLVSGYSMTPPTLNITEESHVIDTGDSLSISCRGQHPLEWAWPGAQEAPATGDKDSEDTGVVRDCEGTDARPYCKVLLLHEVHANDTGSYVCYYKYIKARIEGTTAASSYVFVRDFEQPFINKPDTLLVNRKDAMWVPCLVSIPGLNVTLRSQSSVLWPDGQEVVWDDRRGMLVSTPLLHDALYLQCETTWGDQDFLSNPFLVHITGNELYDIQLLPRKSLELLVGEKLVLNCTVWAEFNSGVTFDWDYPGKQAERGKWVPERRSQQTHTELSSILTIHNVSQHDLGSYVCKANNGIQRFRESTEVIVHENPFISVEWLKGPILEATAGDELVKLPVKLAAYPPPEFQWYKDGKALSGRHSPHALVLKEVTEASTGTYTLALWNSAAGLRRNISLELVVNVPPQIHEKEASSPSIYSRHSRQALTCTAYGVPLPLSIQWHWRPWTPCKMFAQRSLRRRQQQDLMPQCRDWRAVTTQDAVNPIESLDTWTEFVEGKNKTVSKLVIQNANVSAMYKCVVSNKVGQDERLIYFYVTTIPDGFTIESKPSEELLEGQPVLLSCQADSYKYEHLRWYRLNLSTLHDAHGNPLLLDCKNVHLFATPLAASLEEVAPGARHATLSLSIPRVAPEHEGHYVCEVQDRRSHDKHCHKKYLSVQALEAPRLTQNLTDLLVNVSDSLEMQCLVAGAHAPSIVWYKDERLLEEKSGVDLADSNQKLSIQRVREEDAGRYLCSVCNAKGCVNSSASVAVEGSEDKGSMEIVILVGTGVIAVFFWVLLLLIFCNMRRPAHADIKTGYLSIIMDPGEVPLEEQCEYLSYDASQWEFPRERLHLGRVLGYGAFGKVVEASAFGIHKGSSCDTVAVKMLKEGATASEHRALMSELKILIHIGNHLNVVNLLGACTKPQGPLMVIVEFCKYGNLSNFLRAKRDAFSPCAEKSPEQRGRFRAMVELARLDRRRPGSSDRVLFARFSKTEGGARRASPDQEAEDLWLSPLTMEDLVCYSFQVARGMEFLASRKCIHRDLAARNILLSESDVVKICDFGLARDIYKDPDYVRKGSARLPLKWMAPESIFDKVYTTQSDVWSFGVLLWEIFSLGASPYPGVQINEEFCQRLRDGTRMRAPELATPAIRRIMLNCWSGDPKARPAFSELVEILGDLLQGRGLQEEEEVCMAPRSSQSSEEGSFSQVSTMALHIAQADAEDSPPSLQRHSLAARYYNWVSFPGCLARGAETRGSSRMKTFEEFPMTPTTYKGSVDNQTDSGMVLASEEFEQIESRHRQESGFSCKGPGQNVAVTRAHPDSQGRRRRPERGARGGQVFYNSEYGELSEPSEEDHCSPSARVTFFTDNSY
Method in brief: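 Radiometric FlashPlate assay using recombinant kinase (10–200 ng/well) with poly(Glu,Tyr)4:1 substrate. Buffer: 60 mM HEPES-NaOH pH 7.5, 3 mM MgCl2, 3 mM MnCl2, 3 µM orthovanadate, 1.2 mM DTT, PEG 20000, 1 µM [γ-33P]-ATP. Run 80 min at 30 °C, stopped with H3PO4, and 33P incorporation counted.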

Chain of Casein kinase II subunit alpha (Homo sapiens) (P68400 whole entry, looked up): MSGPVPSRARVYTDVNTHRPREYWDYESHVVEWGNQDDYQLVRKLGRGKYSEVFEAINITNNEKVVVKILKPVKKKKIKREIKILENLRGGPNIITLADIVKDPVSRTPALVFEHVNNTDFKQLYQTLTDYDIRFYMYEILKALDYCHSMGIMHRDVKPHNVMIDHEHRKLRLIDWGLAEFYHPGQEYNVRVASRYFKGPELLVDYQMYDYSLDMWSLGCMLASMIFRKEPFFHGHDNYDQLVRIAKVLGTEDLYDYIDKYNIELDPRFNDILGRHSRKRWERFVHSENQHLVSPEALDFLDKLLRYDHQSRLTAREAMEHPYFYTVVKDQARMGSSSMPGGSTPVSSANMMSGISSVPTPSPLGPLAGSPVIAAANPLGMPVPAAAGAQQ
Chain of Proto-oncogene tyrosine-protein kinase Src (Homo sapiens) (P12931 2-536 limits assumed): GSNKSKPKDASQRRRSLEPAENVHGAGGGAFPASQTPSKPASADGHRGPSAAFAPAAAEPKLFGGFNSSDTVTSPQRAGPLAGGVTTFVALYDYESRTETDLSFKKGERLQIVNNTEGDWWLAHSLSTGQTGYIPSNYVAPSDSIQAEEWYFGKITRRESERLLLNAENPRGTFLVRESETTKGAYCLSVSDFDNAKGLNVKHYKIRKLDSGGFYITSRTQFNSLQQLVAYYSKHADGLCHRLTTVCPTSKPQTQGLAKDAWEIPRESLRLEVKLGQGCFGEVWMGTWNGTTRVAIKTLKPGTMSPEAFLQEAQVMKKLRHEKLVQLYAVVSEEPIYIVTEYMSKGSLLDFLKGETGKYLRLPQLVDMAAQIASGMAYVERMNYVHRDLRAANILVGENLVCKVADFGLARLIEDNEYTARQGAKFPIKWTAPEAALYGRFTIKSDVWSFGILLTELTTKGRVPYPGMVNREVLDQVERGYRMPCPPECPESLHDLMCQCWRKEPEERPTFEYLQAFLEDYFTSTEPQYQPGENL

Compound | residual activity [1] | residual activity [2] | residual activity [3] | residual activity [4] | residual activity [5] | residual activity [6] | residual activity [7] | residual activity [8] | IC50 [9]
COc1cc2c(Oc3ccc(-c4nc5ccccc5s4)cc3)ncnc2cc1OCCCN1CCN(C)CC1 | 229% | 75% | 95% | 91% | 26% | 99% | 97% | 62% | 121 nM
COc1cc2c(Oc3ccc(-c4nc5ccccc5s4)cc3)ncnc2cc1OCCCN1CCCC1 | 188% | 83% | 105% | 102% | 15% | 97% | 117% | 67% | 140 nM
COc1cc2c(Oc3ccc(-c4nc5ccccc5s4)cc3F)ncnc2cc1OCCCN1CCN(C)CC1 | 264% | 45% | 86% | 81% | 3% | 98% | 104% | 90% | 190 nM
